In ChEMBL document CHEMBL1287671, “Design, synthesis and SAR of a novel series of benzimidazoles as potent NPY Y5 antagonists” (Bioorg Med Chem Lett, 2010):

Legend:
Liver microsomes = assay: Intrinsic clearance in human liver microsomes; type: ADME, Microsome
How it was run: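 Intrinsic clearance measured in human liver microsomes; expressed as ml/min/g liver.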

[1] = Ratio of drug level in brain to blood in rat at 0.5 mg/kg, iv after 1 hr; type: ADME, organism-based; set-up: dose 0.5 mg/kg, route intravenous
How it was run: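 Male rats given 0.5 mg/kg iv; brain and blood levels sampled 1 h after dosing and expressed as brain/blood partition.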

Row | Compound | CL (Liver microsomes) [mL/min/g] | Kp at 1 h [1]
1 | O=C(Nc1nc(-c2ccccn2)cs1)N1CCC2(CC1)CN(c1ccccc1)C(=O)O2 | 0.6 | < 0.1
2 | O=C1OC2(CCN(c3nc4cc(Br)ccc4[nH]3)CC2)CN1c1ccccc1 | 2.5 | 
3 | O=C1OC2(CCN(c3nc4cc(F)ccc4[nH]3)CC2)CN1c1ccccc1 | 7 | 
4 | O=C1OC2(CCN(c3nc4cc(-c5ccc(F)cc5)ccc4[nH]3)CC2)CN1c1ccccc1 | 7 | 
5 | O=C1OC2(CCN(c3nc4cc(OC(F)(F)F)ccc4[nH]3)CC2)CN1c1ccccc1 | 0.5 | 0.3
6 | O=C1O[C@]2(CC[C@H](c3nc4ccc(OC(F)(F)F)cc4[nH]3)CC2)CN1c1ccccc1 | 0.5 | 0.6
7 | O=C1O[C@]2(CC[C@H](c3nc4cc(OC(F)(F)F)ccc4[nH]3)CC2)CN1c1ccccc1F | 0.5 | 0.8
8 | O=C1O[C@]2(CC[C@H](c3nc4cc(OC(F)(F)F)ccc4[nH]3)CC2)CN1c1ccc(F)cc1 | 0.5 | 
9 | Cc1ccccc1N1C[C@]2(CC[C@@H](c3nc4ccc(OC(F)(F)F)cc4[nH]3)CC2)OC1=O | 0.5 | 
10 | O=C1O[C@]2(CC[C@H](c3nc4ccc(OC(F)(F)F)cc4[nH]3)CC2)CN1c1ccccc1Cl | 0.5 | 
11 | O=C1O[C@]2(CC[C@H](c3nc4cc(OC(F)(F)F)ccc4[nH]3)CC2)CN1c1ccccn1 | 0.5 | 0.5
12 | Cc1cccc(N2C[C@]3(CC[C@@H](c4nc5ccc(OC(F)(F)F)cc5[nH]4)CC3)OC2=O)n1 | 0.6 | 
13 | Cc1ncccc1N1C[C@]2(CC[C@@H](c3nc4ccc(OC(F)(F)F)cc4[nH]3)CC2)OC1=O | 0.6 | 
14 | O=C1O[C@]2(CC[C@H](c3nc4ccc(OC(F)(F)F)cc4[nH]3)CC2)CN1c1cccc(F)n1 | 0.5 | 
15 | O=C1O[C@]2(CC[C@H](c3nc4cc(OC(F)(F)F)ccc4[nH]3)CC2)CN1c1cccnc1 | 0.5 | 
16 | O=C1O[C@]2(CC[C@H](c3nc4cc(C(F)(F)F)ccc4[nH]3)CC2)CN1c1ccccc1 | 0.5 | 0.3
17 | O=C1O[C@]2(CC[C@H](c3nc4cc(C(F)(F)F)ccc4[nH]3)CC2)CN1c1ccccn1 | 0.5 | 
18 | N#Cc1ccc2nc([C@H]3CC[C@]4(CC3)CN(c3ccccc3)C(=O)O4)[nH]c2c1 | 0.5 | < 0.03
19 | N#Cc1ccc2[nH]c([C@H]3CC[C@]4(CC3)CN(c3ccc(F)cc3)C(=O)O4)nc2c1 | 0.5 | 
20 | N#Cc1ccc2nc([C@H]3CC[C@]4(CC3)CN(c3ccccn3)C(=O)O4)[nH]c2c1 | 15 | 
21 | O=C1OC2(CCN(c3nc4cc(C(F)(F)F)ccc4[nH]3)CC2)CN1c1ccccc1 | 0.5 | 0.2
22 | O=C1OC2(CCN(c3nc4ccccc4[nH]3)CC2)CN1c1ccccc1 | 9.8 | 
